Source: PubChem (Broad Institute)
The full list was thinned out, with hits kept by preference.
T cruzi growth-1: T. cruzi proliferation inhibition; T. cruzi beta-gal in NIH3T3, GalScreen luminescence, 90 h; inhibition, % at 8.34 µM; 77,000 tested, 5.9% active; AID 624255;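 active = mean inhibition above about 93%, with at least 55% of replicates each passing it, limit read from the data, passing the limit was not always enough; inconclusive = only one of those two conditions holds; inactive = neither condition holds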
GASC1 inh: blocks human GASC-1 (KDM4C) demethylase activity; GST-KDM4C 2-372, H3K9me3 peptide, LANCE TR-FRET; inhibition, % at 12.5 µM; Q9H3R0; 96,000 tested, 0.15% active;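 active = mean replicate inhibition above about 25%, with at least 55% of replicates also reaching it, limit read from the data, passing the limit was not always enough; inconclusive = only one of those two conditions met; inactive = neither condition met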
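System: N-terminal GST-fused human GASC-1 (KDM4C) fragment, residues 2-372 / Amount: 10 nM GST-KDM4C in enzyme reaction / Also added: H3K9me3 peptide with Fe(II)/2OG / Times: 30 min demethylation and 1 h detection at room temperature / Signal: LANCE TR-FRET / Read-out basis: Fall in 671/618 emission ratio as inhibition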
IDH1 R132H inh: blocks human IDH1 R132H reductase activity. O75874. diaphorase/resazurin fluorescence, 60 min. inhibition, % at 10 µM. 70,000 tested, 0.18% active. AID 624101; in the data active = inhibition above about 34%; inconclusive = no clear call, values can overlap the other calls; inactive = below about 11%
Target sequence (O75874 whole entry R132H): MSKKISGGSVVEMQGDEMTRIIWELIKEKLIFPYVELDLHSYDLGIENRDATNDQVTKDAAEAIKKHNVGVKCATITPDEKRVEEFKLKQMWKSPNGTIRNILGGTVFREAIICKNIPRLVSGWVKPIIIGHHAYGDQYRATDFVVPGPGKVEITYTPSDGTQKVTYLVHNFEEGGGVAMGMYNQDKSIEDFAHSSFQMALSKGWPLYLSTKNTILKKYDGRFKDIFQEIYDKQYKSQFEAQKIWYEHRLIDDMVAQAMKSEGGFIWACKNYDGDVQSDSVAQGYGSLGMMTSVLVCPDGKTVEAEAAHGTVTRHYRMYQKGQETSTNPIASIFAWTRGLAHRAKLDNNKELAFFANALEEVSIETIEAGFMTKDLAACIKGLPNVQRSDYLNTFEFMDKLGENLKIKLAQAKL
T cruzi growth-2: inhibitors of T. cruzi proliferation; shares compounds with T cruzi growth-1; T. cruzi beta-gal in NIH3T3, GalScreen luminescence, 90 h; inhibition, % at 8.35 µM; 5,600 tested, 72% active; AID 651739;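 active = mean replicate inhibition above about 95% and at least 55% of replicates individually reaching it, limit read from the data; inconclusive = only one of the two criteria is met; inactive = neither criterion is met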
T cruzi growth-3: inhibitors of T. cruzi proliferation | AID 651740 | inhibition, % at 2.09 µM | T. cruzi beta-gal in NIH3T3, GalScreen luminescence, 90 h | shares compounds with T cruzi growth-1 | 5,600 tested, 21% active;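 active = mean inhibition above about 95%, with at least 55% of replicates also reaching it, limit read from the data; inconclusive = meets just one of the two conditions; inactive = meets neither condition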
NIH3T3 tox: kills mouse NIH/3T3 fibroblasts; shares compounds with T cruzi growth-1; NIH/3T3 viability, CellTiter-Glo ATP luminescence, 90 h; cytotoxicity (signal decrease), % at 8.35 µM; 5,600 tested, 14% active; AID 651742;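 active = mean signal decrease across replicates above about 35% based on untreated-well scatter, with enough replicates individually passing, limit read from the data; inconclusive = no rule stated though some were filed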
3T3 cytotox 2: NIH/3T3 (mouse) viability loss; shares compounds with T cruzi growth-1; NIH/3T3 viability, CellTiter-Glo ATP luminescence, 90 h; inhibition, % at 24.9 µM; 5,600 tested, 56% active; AID 651744;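 active = mean loss of cell viability signal at or above a set limit, and enough replicates individually reaching it; inconclusive = meets only the mean limit or only the replicate share; inactive = meets neither condition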
A number is an active result.

`C[C@H](CO)N1C[C@H](C)[C@@H](CN(C)Cc2cccc(F)c2)Oc2ncc(C#CCN(C)C)cc2C1=O` gave T cruzi growth-1 inactive, GASC1 inh inactive and IDH1 R132H inh inactive.
`C/C=C/c1ccc([C@H]2[C@@H](CO)N(c3nc(CC)cs3)[C@H]2C#N)cc1` gave T cruzi growth-1 100.8, GASC1 inh inactive, T cruzi growth-2 inactive, T cruzi growth-3 inactive, NIH3T3 tox inactive and 3T3 cytotox 2 25.6.
For O=S(=O)(Nc1ncccn1)c1ccc(NS(=O)(=O)c2cc(Cl)ccc2Cl)cc1 the results were IDH1 R132H inh inactive.
C[C@H](CO)N1C[C@H](C)[C@@H](CN(C)Cc2ccccc2)Oc2cc(C#Cc3ccccn3)ccc2S1(=O)=O was read as T cruzi growth-1 inactive, GASC1 inh inactive and IDH1 R132H inh inactive.
`COc1ccc(OC)c(NC(=O)c2ccc(Cl)c(S(=O)(=O)Nc3ccc(C)cc3C)c2)c1` gave IDH1 R132H inh inactive.
`COc1ccc(C#Cc2ccc3c(c2)O[C@@H](CN(C)C(=O)NC2CCCCC2)[C@@H](C)CN([C@@H](C)CO)S3(=O)=O)cc1` gave T cruzi growth-1 inconclusive, GASC1 inh inactive, IDH1 R132H inh inactive, T cruzi growth-2 inconclusive, T cruzi growth-3 114.2, NIH3T3 tox inactive and 3T3 cytotox 2 inactive.
C[C@@H]1CCCCO[C@@H](CN(C)Cc2ccc(C(F)(F)F)cc2)[C@@H](C)CN([C@@H](C)CO)C(=O)c2cc(NC(=O)c3ccncc3)ccc2O1 was read as T cruzi growth-1 inactive, GASC1 inh inactive and IDH1 R132H inh inactive.
Screening COC(=O)c1ccccc1NC(=O)C(C)Oc1cccc(Cl)c1 (stereo not given) returned IDH1 R132H inh inactive.
O=C(Nc1sc2c(c1C(=O)NCC1CCCO1)CCC2)c1sc2ccccc2c1Cl (stereo not given) was read as IDH1 R132H inh inactive.
`COc1cccc(S(=O)(=O)Nc2ccc3c(c2)[C@@H]2C[C@H](CC(=O)NCc4ccccc4F)O[C@@H](CO)[C@@H]2O3)c1` gave T cruzi growth-1 inactive, GASC1 inh inactive and IDH1 R132H inh inactive.
For O=C(Nc1ccc(F)cc1)N1CCCCN2[C@H](C1)[C@@H](c1ccc(C#Cc3ccccc3)cc1)[C@@H]2CO the results were T cruzi growth-1 inactive and GASC1 inh inactive.
For CCCNC(=O)N(C)C[C@@H]1Oc2cc(C#Cc3cccc(F)c3)ccc2S(=O)(=O)N([C@@H](C)CO)C[C@H]1C the results were T cruzi growth-1 108, GASC1 inh inactive, IDH1 R132H inh inactive, T cruzi growth-2 100, T cruzi growth-3 inactive, NIH3T3 tox 54 and 3T3 cytotox 2 67.
COC(=O)c1ccc(-n2nnnc2SCC(=O)Nc2ccccc2)cc1 was read as IDH1 R132H inh inactive.
NC(=O)CSc1nc2c(c(=O)n1Cc1ccccc1)C1(CCCC1)Cc1ccccc1-2 was read as IDH1 R132H inh inactive.
Screening N#C[C@@H]1[C@@H](c2ccc(C3=CCCCC3)cc2)[C@H](CO)N1C(=O)NC1CCCCC1 returned T cruzi growth-1 98, GASC1 inh inactive, T cruzi growth-2 103, T cruzi growth-3 inactive, NIH3T3 tox inactive and 3T3 cytotox 2 87.
Screening O=C(c1ccc2c(c1)OCO2)N1CCCCN2[C@H](C1)[C@H](c1ccc(-c3ccccc3)cc1)[C@@H]2CO returned T cruzi growth-1 inactive and GASC1 inh inactive.
`Cc1nc(SCC(=O)Nc2sc3c(c2C#N)CCCC3)nc2c1CCCC2` gave IDH1 R132H inh inactive.
Screening CCOc1ccc2nc(NS(=O)(=O)c3ccc(C)c([N+](=O)[O-])c3)sc2c1 returned IDH1 R132H inh inactive.
Screening COc1ccc(-c2ccc3c(c2)O[C@H](CN(C)C(=O)c2ccccc2F)[C@@H](C)CN([C@@H](C)CO)S3(=O)=O)cc1 returned T cruzi growth-1 106, GASC1 inh inactive, IDH1 R132H inh inactive, T cruzi growth-2 105, T cruzi growth-3 inactive, NIH3T3 tox inactive and 3T3 cytotox 2 54.
CN1[C@@H]2c3ccc(-c4cncnc4)c(=O)n3C[C@@H]2[C@@H](CO)[C@@H]1C(=O)NC1Cc2ccccc2C1 was read as T cruzi growth-1 active, GASC1 inh inactive, T cruzi growth-2 inactive, T cruzi growth-3 inactive, NIH3T3 tox inactive and 3T3 cytotox 2 inactive.
Screening CC(=O)N1CCCCN2[C@H](CO)[C@H](c3ccc(-c4ccc(F)cc4)cc3)[C@H]2C1 returned T cruzi growth-1 inactive and GASC1 inh inactive.
CO[C@H]1CN(C)C(=O)c2cc(NS(=O)(=O)c3cccc(F)c3)ccc2OC[C@H](C)N(Cc2cc(F)ccc2F)C[C@H]1C was read as T cruzi growth-1 115, GASC1 inh inactive, IDH1 R132H inh inactive, T cruzi growth-2 108, T cruzi growth-3 inactive, NIH3T3 tox inactive and 3T3 cytotox 2 105.
Screening C[C@H](CO)N1C[C@H](C)[C@@H](CN(C)CC2CCCCC2)OCCCC[C@H](C)Oc2ccc(NC(=O)Nc3ccc(F)cc3)cc2C1=O returned T cruzi growth-1 114, GASC1 inh inactive, IDH1 R132H inh inactive, T cruzi growth-2 98, T cruzi growth-3 111, NIH3T3 tox inactive and 3T3 cytotox 2 103.
N#Cc1ccccc1CSc1nnc(Cc2cccc3ccccc23)n1-c1ccccc1 was read as IDH1 R132H inh inactive.
Screening CC(C)(O)C#Cc1ccc([C@@H]2[C@@H](CO)N3CCCCN(C(=O)c4cccc(F)c4)C[C@@H]23)cc1 returned T cruzi growth-1 113, GASC1 inh inactive, T cruzi growth-2 inactive, T cruzi growth-3 inactive, NIH3T3 tox inactive and 3T3 cytotox 2 inactive.
Screening Cc1ccccc1NC(=O)CSc1cc(C)c2ccccc2n1 returned IDH1 R132H inh inactive.
Screening C[C@@H]1CCCCO[C@H](CN(C)Cc2ccc(C(F)(F)F)cc2)[C@H](C)CN([C@H](C)CO)C(=O)c2cc(NC(=O)c3ccncc3)ccc2O1 returned T cruzi growth-1 109, GASC1 inh inactive, T cruzi growth-2 106, T cruzi growth-3 inactive, NIH3T3 tox inactive and 3T3 cytotox 2 73.
For C[C@@H]1CCCCO[C@H](CN(C)Cc2ccc(C(F)(F)F)cc2)[C@@H](C)CN([C@H](C)CO)C(=O)c2cc(NS(=O)(=O)c3ccccc3)ccc2O1 the results were T cruzi growth-1 inconclusive, GASC1 inh inactive, IDH1 R132H inh inactive, T cruzi growth-2 97, T cruzi growth-3 inactive, NIH3T3 tox inactive and 3T3 cytotox 2 50.
